Assay results taken from ChEMBL document CHEMBL1138195, “Highly chiral muscarinic ligands: the discovery of (2S,2'R,3'S,5'R)-1-methyl-2-(2-methyl-1,3-oxathiolan-5-yl)pyrrolidine 3-sulfoxide methyl iodide, a potent, functionally selective, M2 partial agonist” (J Med Chem, 2006).

How the values were obtained:
[1] = target: T1, Muscarinic acetylcholine receptor M1 (Homo sapiens) (UniProt P11229); assay: Agonist potency at muscarinic M1 receptor in rabbit vas deferens; assay type: functional, tissue-based; details: Oryctolagus cuniculus, target entry is the homologue from another species
T1 sequence (whole entry): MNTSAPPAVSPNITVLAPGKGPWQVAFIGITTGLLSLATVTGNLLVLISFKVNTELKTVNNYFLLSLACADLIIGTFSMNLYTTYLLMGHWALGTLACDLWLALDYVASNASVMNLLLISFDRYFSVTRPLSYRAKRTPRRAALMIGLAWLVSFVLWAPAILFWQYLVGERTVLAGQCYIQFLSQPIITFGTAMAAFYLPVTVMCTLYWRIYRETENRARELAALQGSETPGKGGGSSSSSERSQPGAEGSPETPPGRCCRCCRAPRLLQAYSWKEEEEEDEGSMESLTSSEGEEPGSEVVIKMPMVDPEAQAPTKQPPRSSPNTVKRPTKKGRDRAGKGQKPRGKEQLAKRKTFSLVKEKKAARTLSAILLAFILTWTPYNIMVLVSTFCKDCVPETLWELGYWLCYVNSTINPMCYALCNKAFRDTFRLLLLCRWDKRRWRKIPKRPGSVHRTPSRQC
In short: (§1)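 Field-stimulated (0.1 ms, 2 Hz, 10-15 V), contractions recorded isometrically after 1 h equilibration. Cumulative dose-response curves against p-Cl-McN-A-343 reference. Antagonists incubated 60 min before the repeat curve. Reported as pD2 (-log ED50) with intrinsic activity, or as pKb.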

[2] = target: T2, Muscarinic acetylcholine receptor M1 (Homo sapiens, UniProt P11229); assay: Binding affinity to cloned human muscarinic M1 receptor expressed in CHO cells; assay type: cell-based
T2 sequence (P11229 whole entry): T1 sequence (whole entry)

[3] = target: T3, Muscarinic acetylcholine receptor M5 (Homo sapiens, UniProt P08912); assay: Binding affinity to cloned human muscarinic M5 receptor expressed in CHO cells; assay type: cell-based
T3 sequence (P08912 whole entry): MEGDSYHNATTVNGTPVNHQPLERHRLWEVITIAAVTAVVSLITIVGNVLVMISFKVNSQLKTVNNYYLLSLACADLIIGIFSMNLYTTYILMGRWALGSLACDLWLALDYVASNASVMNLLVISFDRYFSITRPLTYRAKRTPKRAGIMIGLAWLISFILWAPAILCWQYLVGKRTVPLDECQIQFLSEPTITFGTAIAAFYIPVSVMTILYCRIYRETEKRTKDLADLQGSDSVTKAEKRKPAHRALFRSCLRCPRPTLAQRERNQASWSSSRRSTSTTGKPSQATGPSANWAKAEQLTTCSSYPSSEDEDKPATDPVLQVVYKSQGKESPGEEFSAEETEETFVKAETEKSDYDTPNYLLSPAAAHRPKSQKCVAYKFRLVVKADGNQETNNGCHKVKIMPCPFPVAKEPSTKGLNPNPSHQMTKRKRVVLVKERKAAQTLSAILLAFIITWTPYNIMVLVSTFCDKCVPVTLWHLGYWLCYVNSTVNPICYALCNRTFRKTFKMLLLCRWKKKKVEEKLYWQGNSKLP
In short: (§2)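 Membranes from CHO cells stably expressing human hm2, hm4 or hm5 receptors, at 70, 50 and 25 µg/mL protein respectively. 0.2 nM [3H]NMS displaced by unlabelled ligand for 120 min at room temperature, in 25 mM sodium phosphate with 5 mM MgCl2, pH 7.4. Rapid filtration, then scintillation counting. Mean of at least three experiments.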

[4] = target: T4, Muscarinic acetylcholine receptor M2 (Homo sapiens, UniProt P08172); assay: Binding affinity to cloned human muscarinic M2 receptor expressed in CHO cells; assay type: cell-based; in short: as §2
T4 sequence (P08172 whole entry): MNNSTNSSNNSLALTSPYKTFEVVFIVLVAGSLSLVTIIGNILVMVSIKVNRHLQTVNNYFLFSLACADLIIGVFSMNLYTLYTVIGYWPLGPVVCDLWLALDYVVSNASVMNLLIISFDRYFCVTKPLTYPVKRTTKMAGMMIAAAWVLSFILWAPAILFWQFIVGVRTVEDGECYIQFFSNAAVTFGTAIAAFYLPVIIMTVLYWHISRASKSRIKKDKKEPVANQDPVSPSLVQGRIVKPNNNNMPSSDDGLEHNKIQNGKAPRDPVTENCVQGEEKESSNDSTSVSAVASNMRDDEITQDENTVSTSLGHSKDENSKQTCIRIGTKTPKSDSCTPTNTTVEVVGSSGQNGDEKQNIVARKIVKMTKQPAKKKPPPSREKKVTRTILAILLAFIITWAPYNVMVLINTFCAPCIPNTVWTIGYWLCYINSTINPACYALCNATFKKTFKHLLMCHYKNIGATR

[5] = target: Muscarinic acetylcholine receptor M3 (Homo sapiens, UniProt P20309); assay: Binding affinity to cloned human muscarinic M3 receptor expressed in CHO cells; assay type: cell-based
[6] = target: T5, Muscarinic acetylcholine receptor M4 (Homo sapiens, UniProt P08173); assay: Binding affinity to cloned human muscarinic M4 receptor expressed in CHO cells; assay type: cell-based; in short: as §2
T5 sequence (P08173 whole entry): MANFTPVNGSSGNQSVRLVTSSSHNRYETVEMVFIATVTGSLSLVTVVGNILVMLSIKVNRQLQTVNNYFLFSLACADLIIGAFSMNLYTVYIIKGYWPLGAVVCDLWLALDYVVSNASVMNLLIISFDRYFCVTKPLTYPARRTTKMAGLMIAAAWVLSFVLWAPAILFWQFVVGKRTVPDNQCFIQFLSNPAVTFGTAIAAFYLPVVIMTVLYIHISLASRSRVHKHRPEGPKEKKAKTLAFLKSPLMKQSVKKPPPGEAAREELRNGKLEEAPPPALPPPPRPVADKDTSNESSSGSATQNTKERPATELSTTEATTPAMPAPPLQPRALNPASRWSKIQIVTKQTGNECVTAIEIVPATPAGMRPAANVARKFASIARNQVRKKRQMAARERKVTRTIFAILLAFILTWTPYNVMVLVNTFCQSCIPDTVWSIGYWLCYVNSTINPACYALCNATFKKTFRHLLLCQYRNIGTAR

[7] = target: T6, Muscarinic acetylcholine receptor M2 (Homo sapiens) (UniProt P08172); assay: Agonist potency at muscarinic M2 receptor in guinea pig atrium; assay type: functional, tissue-based; details: Cavia porcellus; Cardiac atrium; target entry is the homologue from another species
T6 sequence (whole entry): T4 sequence (P08172 whole entry)
In short: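 Guinea pig left atria in PSS at 30 °C, paced by square-wave pulses (1 ms, 1 Hz, 5-10 V). Inotropic force recorded isometrically after 2 h equilibration, with cumulative dose-response curves to arecaidine propargyl ester as reference. Antagonists incubated 60 min after a 30 min wash, then the curve was repeated. Values given as pD2 with intrinsic activity, or as pKb.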

[8] = target: Muscarinic acetylcholine receptor M3 (Cavia porcellus) (UniProt Q8VH26); assay: Agonist potency at muscarinic M3 receptor in guinea pig ileum; assay type: functional, tissue-based
In short: (§3)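 Isolated guinea pig tissue contractions, measured against arecaidine propargyl ester control curves. Agonists: cumulative dose-response curve after a 30 min wash, responses as % of the control maximum. Antagonists: 60 min incubation, then a new agonist curve. Parallel time-control tissues were run. Values expressed as pD2 (-log ED50) with intrinsic activity, or as pKb (-log Kb).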

[9] = target: T7, Muscarinic acetylcholine receptor M4 (Homo sapiens) (UniProt P08173); assay: Agonist potency at muscarinic M4 receptor in guinea pig lung strips; assay type: functional; details: Cavia porcellus, target entry is the homologue from another species; in short: as §3
T7 sequence (whole entry): T5 sequence (P08173 whole entry)

[10] = target: Muscarinic acetylcholine receptor M3 (Cavia porcellus) (UniProt Q8VH26); assay: Efficacy of agonist at muscarinic M3 receptor in guinea pig ileum as ratio of Ka/ED50; assay type: functional, tissue-based
In short: (§4)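 Functional affinity constants (Ka) obtained in the atrium and ileum preparations. Full agonists: Furchgott-Bursztyn method. Partial agonists: Waud method, comparing their concentration-response curves with arecaidine propargyl ester, with equieffective concentrations read graphically. Ka was then related to ED50.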

[11] = target: T1, Muscarinic acetylcholine receptor M1 (Homo sapiens); assay: Antagonist affinity at muscarinic M1 receptor in rabbit vas deferens; assay type: functional, tissue-based; details: Oryctolagus cuniculus, target entry is the homologue from another species; in short: as §1
[12] = target: T6, Muscarinic acetylcholine receptor M2 (Homo sapiens); assay: Efficacy of agonist at muscarinic M2 receptor in guinea pig atrium as ratio of Ka/ED50; assay type: functional, tissue-based; details: Cavia porcellus; Cardiac atrium; target entry is the homologue from another species; in short: as §4
[13] = target: T7, Muscarinic acetylcholine receptor M4 (Homo sapiens); assay: Antagonist affinity at muscarinic M4 receptor in guinea pig lung strips; assay type: functional; details: Cavia porcellus, target entry is the homologue from another species; in short: as §3

Muscarinic acetylcholine receptor M3 (Cavia porcellus), sequence (Q8VH26 1-587): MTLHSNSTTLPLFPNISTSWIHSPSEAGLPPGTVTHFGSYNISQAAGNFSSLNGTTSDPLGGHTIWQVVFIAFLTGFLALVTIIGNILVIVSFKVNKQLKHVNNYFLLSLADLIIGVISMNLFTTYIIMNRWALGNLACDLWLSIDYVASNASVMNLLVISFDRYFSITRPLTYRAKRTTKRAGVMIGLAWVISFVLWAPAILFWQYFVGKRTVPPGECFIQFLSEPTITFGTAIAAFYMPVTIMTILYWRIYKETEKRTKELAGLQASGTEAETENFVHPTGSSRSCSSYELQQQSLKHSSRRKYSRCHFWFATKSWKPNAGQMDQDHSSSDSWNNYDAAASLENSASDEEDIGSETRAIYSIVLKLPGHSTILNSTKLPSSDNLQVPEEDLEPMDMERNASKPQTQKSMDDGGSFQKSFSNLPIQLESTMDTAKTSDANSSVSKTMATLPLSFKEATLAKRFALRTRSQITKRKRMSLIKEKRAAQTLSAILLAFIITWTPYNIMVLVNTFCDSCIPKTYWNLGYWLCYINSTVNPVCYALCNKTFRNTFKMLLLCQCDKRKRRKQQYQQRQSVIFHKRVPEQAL
Muscarinic acetylcholine receptor M3, sequence (P20309 whole entry): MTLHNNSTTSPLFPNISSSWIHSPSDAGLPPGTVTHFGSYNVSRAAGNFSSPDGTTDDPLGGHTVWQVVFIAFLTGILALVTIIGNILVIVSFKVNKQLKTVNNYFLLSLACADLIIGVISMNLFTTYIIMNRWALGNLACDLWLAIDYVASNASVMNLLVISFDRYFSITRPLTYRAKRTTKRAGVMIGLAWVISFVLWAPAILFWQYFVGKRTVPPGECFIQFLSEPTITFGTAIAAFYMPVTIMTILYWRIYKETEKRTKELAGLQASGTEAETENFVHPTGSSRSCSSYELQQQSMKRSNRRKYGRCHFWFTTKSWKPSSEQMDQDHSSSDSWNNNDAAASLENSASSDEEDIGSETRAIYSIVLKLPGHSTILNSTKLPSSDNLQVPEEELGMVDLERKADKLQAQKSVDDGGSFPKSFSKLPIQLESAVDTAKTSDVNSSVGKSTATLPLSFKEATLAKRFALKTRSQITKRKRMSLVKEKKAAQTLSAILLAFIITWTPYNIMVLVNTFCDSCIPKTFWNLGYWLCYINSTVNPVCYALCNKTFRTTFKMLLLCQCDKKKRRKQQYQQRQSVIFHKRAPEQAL

SMILES	pD2 [1]	Ki [2]	Ki [3]	Ki [4]	Ki [5]	Ki [6]	Activity [7]	pD2 [7]	Activity [8]	pD2 [8]	pD2 [9]	Ratio [10]	-logKa [7]	-logKa [8]	pKb [11]	Ratio [12]	pKb [13]
C[N+](C)(C)CC#CCOC(=O)Nc1ccc(Cl)cc1	6.33	1950 nM	3.8 µM	3.24 µM	2400 nM	9.12 µM											
C#CCOC(=O)C1=CCCN(C)C1 [ARECAIDINE PROPARGYL ESTER]	7.14	1230 nM	0.933 µM	0.0871 µM	851 nM	0.977 µM	1	8.67	1	7.64	5.56						
C[C@@H]1O[C@H]([C@H]2CCC[N+]2(C)C)C[S@@+]1[O-]		> 100000 nM	> 100 µM	9.33 µM	> 100000 nM	> 100 µM	0.58	6.11	1	5.58		7	5.11	4.87	< 5	12	< 5
